Laboratory results from ChEMBL document CHEMBL1123740, “Potential anti-AIDS drugs. 2',3'-Dideoxycytidine analogues” (1987).

Key:
ATH-8 cell line [1] = test: Compound was evaluated for cytotoxicity by HIV cytopathic effect assay performed with ATH8 cells at a concentration of 1(uM); assay type: functional, Homo sapiens
Outline: (§1)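 Uninfected control ATH8 cells (2×10^5) were polybrene-treated and cultured in 2 mL IL-2-containing medium with or without compound at 37 °C in 5% CO2. Viable cells were counted by trypan blue exclusion on a hemocytometer at days 5–7. % cytotoxicity = 100 × [1 − (viable cells with nucleoside ÷ viable cells cultured alone)].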

ATH-8 cell line [2] = test: (§2) Compound was evaluated for cytotoxicity by HIV cytopathic effect assay performed with ATH8 cells at a concentration of 10(uM); assay type: functional, Homo sapiens; outline: as §1
ATH-8 cell line [3] = test: Compound was evaluated for cytotoxicity by HIV cytopathic effect assay performed with ATH8 cells at a concentration of 200(uM); assay type: functional, Homo sapiens; outline: as §1
ATH-8 cell line [4] = test: Compound was evaluated for cytotoxicity by HIV cytopathic effect assay performed with ATH8 cells at a concentration of 30(uM); assay type: functional, Homo sapiens; outline: as §1
[5] = Compound was evaluated for the protective effect against HTLV-III/LAV (HIV) pathogenesis at a concentration of 1(uM); assay type: functional
Outline: (§3)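 ATH8 cells (2×10^5) were polybrene-treated, then exposed to HTLV-IIIB (2000 virus particles/cell) for 45 min. They were resuspended in 2 mL IL-2-containing medium with or without compound and incubated at 37 °C in 5% CO2. Viable cells were counted by trypan blue exclusion on days 5–7. % protection compared infected treated, infected untreated, and uninfected cells.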

[6] = Compound was evaluated for the protective effect against HTLV-III/LAV (HIV) pathogenesis at a concentration of 10(uM); assay type: functional; outline: as §3
[7] = Compound was evaluated for the protective effect against HTLV-III/LAV (HIV) pathogenesis at a concentration of 200(uM); assay type: functional; outline: as §3
[8] = Compound was evaluated for the protective effect against HTLV-III/LAV (HIV) pathogenesis at a concentration of 30(uM); assay type: functional; outline: as §3
ATH-8 cell line [9] = test: Compound was evaluated for cytotoxicity by HIV cytopathic effect assay performed with ATH8 cells at a concentration of 100(uM); assay type: functional, Homo sapiens; outline: as §1
ATH-8 cell line [10] = test: Compound was evaluated for cytotoxicity by HIV cytopathic effect assay performed with ATH8 cells at a concentration of 2(uM); assay type: functional, Homo sapiens; outline: as §1
[11] = Compound was evaluated for the protective effect against HTLV-III/LAV (HIV) pathogenesis at a concentration of 100(uM); assay type: functional; outline: as §3
[12] = Compound was evaluated for the protective effect against HTLV-III/LAV (HIV) pathogenesis at a concentration of 2(uM); assay type: functional; outline: as §3
ATH-8 cell line [13] = test: Compound was evaluated for cytotoxicity by HIV cytopathic effect assay performed with ATH8 cells at a concentration of 0.05(uM); assay type: functional, Homo sapiens; outline: as §1
ATH-8 cell line [14] = test: Compound was evaluated for cytotoxicity by HIV cytopathic effect assay performed with ATH8 cells at a concentration of 0.5(uM); assay type: functional, Homo sapiens; outline: as §1
ATH-8 cell line [15] = test: Compound was evaluated for cytotoxicity by HIV cytopathic effect assay performed with ATH8 cells at a concentration of 5(uM); assay type: functional, Homo sapiens; outline: as §1
ATH-8 cell line [16] = test: Compound was evaluated for cytotoxicity by HIV cytopathic effect assay performed with ATH8 cells at a concentration of 50(uM); assay type: functional, Homo sapiens; outline: as §1
[17] = Compound was evaluated for the protective effect against HTLV-III/LAV (HIV) pathogenesis at a concentration of 0.05(uM); assay type: functional; outline: as §3
[18] = Compound was evaluated for the protective effect against HTLV-III/LAV (HIV) pathogenesis at a concentration of 50(uM); assay type: functional; outline: as §3
[19] = Compound was evaluated for the protective effect against HTLV-III/LAV (HIV) pathogenesis at a concentration of 0.5(uM); assay type: functional; outline: as §3
[20] = Compound was evaluated for the protective effect against HTLV-III/LAV (HIV) pathogenesis at a concentration of 5(uM); assay type: functional; outline: as §3
ATH-8 cell line [21] = test: as §2; assay type: functional; outline: as §1
ATH-8 cell line [22] = test: Compound was evaluated for cytotoxicity by HIV cytopathic effect assay performed with ATH8 cells at a concentration of 1000(uM); assay type: functional, Homo sapiens; outline: as §1
ATH-8 cell line [23] = test: Compound was evaluated for cytotoxicity by HIV cytopathic effect assay performed with ATH8 cells at a concentration of 2000(uM); assay type: functional, Homo sapiens; outline: as §1
ATH-8 cell line [24] = test: Compound was evaluated for cytotoxicity by HIV cytopathic effect assay performed with ATH8 cells at a concentration of 500(uM); assay type: functional, Homo sapiens; outline: as §1
[25] = Compound was evaluated for the protective effect against HTLV-III/LAV (HIV) pathogenesis at a concentration of 1000(uM); assay type: functional; outline: as §3
[26] = Compound was evaluated for the protective effect against HTLV-III/LAV (HIV) pathogenesis at a concentration of 2000(uM); assay type: functional; outline: as §3
[27] = Compound was evaluated for the protective effect against HTLV-III/LAV (HIV) pathogenesis at a concentration of 500(uM); assay type: functional; outline: as §3

| SMILES | Cytotoxicity (ATH-8 cell line [1]) [%] | Cytotoxicity (ATH-8 cell line [2]) [%] | Cytotoxicity (ATH-8 cell line [3]) [%] | Protective effect [5] [%] | Protective effect [6] [%] | Protective effect [7] [%] | Cytotoxicity (ATH-8 cell line [9]) [%] | Protective effect [11] [%] | Cytotoxicity (ATH-8 cell line [14]) [%] | Cytotoxicity (ATH-8 cell line [15]) [%] | Cytotoxicity (ATH-8 cell line [16]) [%] | Protective effect [18] [%] | Protective effect [19] [%] | Protective effect [20] [%] | further results |
| --- | --- | --- | --- | --- | --- | --- | --- | --- | --- | --- | --- | --- | --- | --- | --- |
| Nc1nc(=O)n(C2CCC(CO)O2)cc1Br (stereo unspecified) | 14 | 14 | 0 | 6 | 8 | 0 |  |  |  |  |  |  |  |  | Cytotoxicity (ATH-8 cell line [4]): 2%; Protective effect [8]: 5% |
| Cc1cn(C2CCC(CO)O2)c(=O)nc1N (stereo unspecified) |  | 27 |  |  | 7 |  | 44 | 3 |  |  |  |  |  |  | Cytotoxicity (ATH-8 cell line [10]): 23%; Protective effect [12]: 2% |
| Nc1ccn([C@H]2CC[C@@H](CO)O2)c(=O)n1 [ZALCITABINE] |  |  |  |  |  |  |  |  | 0 | 0 | 30 | 77 | 97 | 100 | Cytotoxicity (ATH-8 cell line [13]): 0%; Protective effect [17]: 18% |
| N.N.Nc1ccn(C2CCC(COP(=O)(O)O)O2)c(=O)n1 (stereo unspecified) |  | 0 |  |  | 74 |  |  |  | 0 |  |  |  | 13 |  | Cytotoxicity (ATH-8 cell line [10]): 7%; Protective effect [12]: 9% |
| Cc1cn([C@H]2C=C[C@@H](CO)O2)c(=O)[nH]c1=O [STAVUDINE] |  |  | 6 |  | 3 | 77 | 13 | 19 |  |  | 8 | 9 |  |  | Cytotoxicity (ATH-8 cell line [21]): 8%; Cytotoxicity (ATH-8 cell line [22]): 40%; Cytotoxicity (ATH-8 cell line [23]): 53%; Cytotoxicity (ATH-8 cell line [24]): 30%; Protective effect [25]: 46%; Protective effect [26]: 43%; Protective effect [27]: 68% |
| Nc1nc(=O)n([C@@H]2CC[C@H](CO)O2)cc1F |  |  |  |  |  |  |  |  | 0 | 0 | 9 | 88 | 100 | 100 | Cytotoxicity (ATH-8 cell line [13]): 5%; Protective effect [17]: 5% |
| Cc1cn(C2CCC(COP(=O)([O-])[O-])O2)c(=O)[nH]c1=O.[Na+].[Na+] (stereo unspecified) |  | 9 | 10 |  | 7 | 15 |  |  |  |  | 9 | 18 |  |  |  |
| Nc1ncnc2c1ncn2C1CCC(COP(=O)([O-])[O-])O1.[Na+].[Na+] (stereo unspecified) | 2 | 6 | 5 | 25 | 100 | 100 | 0 | 100 |  | 10 | 4 | 83 |  | 91 |  |
| Nc1ncn(C2CCC(CO)O2)c(=O)n1 (stereo unspecified) | 13 | 19 |  | 16 | 58 |  |  |  |  |  | 62 | 38 |  |  |  |
| Nc1ncnc2c1ncn2[C@H]1CC[C@@H](CO)O1 | 0 | 0 | 0 | 42 | 100 | 100 | 0 | 100 |  | 6 | 0 | 100 |  | 98 |  |
